KCNK9 inh: inhibitors of human KCNK9 two-pore domain potassium channel | Q9NPC2 | HEK293 KCNK9, FluxOR thallium flux fluorescence; active compounds read low | B-score at 10 µM | actives 1.2% (n = 310,000) | AID 488922;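 active = ratio B-score over 3 SD below the library mean, with starting fluorescence within 5 SD of its mean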;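 also: negative B-score means less thallium flux so channel inhibition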
Target sequence (Q9NPC2 whole entry, looked up, the tested form may be a part): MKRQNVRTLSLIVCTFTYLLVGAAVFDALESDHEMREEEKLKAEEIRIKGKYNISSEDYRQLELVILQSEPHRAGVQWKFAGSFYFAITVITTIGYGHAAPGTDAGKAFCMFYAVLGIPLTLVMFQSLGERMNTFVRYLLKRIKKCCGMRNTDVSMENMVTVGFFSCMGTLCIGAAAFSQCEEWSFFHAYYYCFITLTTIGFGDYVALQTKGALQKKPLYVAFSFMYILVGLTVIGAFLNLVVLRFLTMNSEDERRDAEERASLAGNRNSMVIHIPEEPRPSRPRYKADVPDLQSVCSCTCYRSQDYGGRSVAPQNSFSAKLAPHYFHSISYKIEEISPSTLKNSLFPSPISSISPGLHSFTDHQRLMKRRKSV
hERG protect: compounds protecting human hERG from proarrhythmic drug block. Q12809. CHO-hERG, FluxOR thallium flux, dofetilide IC70 present. activation (rescue from dofetilide block), less the hit threshold, % at 10 µM. actives 0.51% (n = 310,000);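 active = activation above the mean of controls blocked by dofetilide plus 5 SD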;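 also: thallium influx through hERG after potassium depolarization seen as dye fluorescence rise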
KCNQ1 pot: potentiates or activates the human KCNQ1 potassium channel. P51787. actives 0.35% (n = 310,000). CHO-K1 KCNQ1, thallium flux FluxOR fluorescence; active compounds read high. B-score at 10 µM;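 active = fluorescence ratio B-score, a plate-corrected score, at least three library SD, with initial intensity B-score within 5 SD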
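Schedule – 37 °C overnight plating, 90-min dark dye load, 20-min compound pretreatment · System – stable KCNQ1 CHO-K1 line · Probe or stimulus – thallium- and potassium-containing depolarizing buffer · Measured by – kinetic FluxOR fluorescence, 10 s baseline plus 110 s post-stimulus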
KCNQ1 block: inhibitors of human KCNQ1 potassium channel | CHO-K1 KCNQ1, FluxOR thallium flux fluorescence; active compounds read high | B-score at 10 µM | actives 1.3% (n = 310,000);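 active = compounds whose thallium flux B-score, printed positive for inhibition, exceeds three library SD while starting fluorescence stays within three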;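 also: channel opened by potassium depolarization with thallium stimulus after 20 min compound exposure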
KCNK3 inh: human KCNK3 channel inhibition, primary screen; O14649; CHO-KCNK3 thallium flux, FluxOR fluorescence; active compounds read low; B-score at 10 µM; actives 0.84% (n = 340,000);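 active = B-score under library mean minus 4 SD, starting fluorescence ratio at most library mean plus 5 SD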;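 also: more negative B-score means stronger inhibition of thallium flux through KCNK3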
Target sequence (O14649 whole entry, looked up): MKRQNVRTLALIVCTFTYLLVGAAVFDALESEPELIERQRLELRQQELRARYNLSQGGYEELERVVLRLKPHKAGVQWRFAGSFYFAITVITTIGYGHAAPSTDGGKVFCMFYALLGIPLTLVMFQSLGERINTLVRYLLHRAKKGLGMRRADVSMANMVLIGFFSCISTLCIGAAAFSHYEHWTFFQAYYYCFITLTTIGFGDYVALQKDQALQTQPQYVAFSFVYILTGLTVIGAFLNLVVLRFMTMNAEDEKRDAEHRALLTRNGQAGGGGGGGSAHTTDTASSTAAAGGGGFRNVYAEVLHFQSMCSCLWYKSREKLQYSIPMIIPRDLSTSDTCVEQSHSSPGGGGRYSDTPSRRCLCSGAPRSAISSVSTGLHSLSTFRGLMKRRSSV
Kir21 inh: Kir2.1 (mouse) channel inhibition; P35561; HEK293-Kir2.1, FluxOR thallium flux fluorescence; active compounds read low; B-score at 10 µM; actives 0.85% (n = 310,000); AID 1672;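 active = fluorescence ratio B-score at or below minus 3 SD of library scores, with starting-brightness B-score within 2 SD, cut at about -4.2 in these data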;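 also: channel flux triggered by added potassium and thallium sulfate stimulus; B-score of peak minus minimum fluorescence over baseline after thallium stimulus; more negative B-score means stronger Kir2.1 block with less thallium influx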
KCNK3 confirm: human KCNK3 channel inhibition, confirmation assay. shares compounds with KCNK3 inh. CHO-KCNK3 thallium flux, FluxOR fluorescence; 0% buffer, 100% carvedilol maximal block. ratio percent of control, % at 10 µM. actives 99% (n = 2,400);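 active = ratio percent of control, averaged over triplicates, above buffer control mean plus 5 SD, cut at about 64% in these data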;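 also: ratio is the fluorescence rise from min to max over baseline after thallium stimulus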
KCNK3 noninduced: activity in cells without induced KCNK3 expression; AID 651747; actives 40% (n = 2,400); thallium flux ratio (lower = more inhibition) at 10 µM; non-induced KCNK3 parental cells, FluxOR thallium flux; active compounds read low; shares compounds with KCNK3 inh;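 active = thallium flux ratio, averaged over three wells, more than 5 SD below the buffer control mean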;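 also: host cells are CHO cells without KCNK3 induction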
Each line names hits and unclear results; the compound was inactive in the other large screens (follow-up assays come after a bar, where shown). Rows were chosen to be rich in hits. Some 3.7% of all compounds tested hit in one or more screens of this group.

COc1cccc(OC)c1C(=O)Nc1ccc(C(=O)NCc2ccccc2)cc1	none
Fc1ccc(Br)cc1/C=N/N1CCN(c2ccccc2)CC1	KCNK3 inh -9.3 | KCNK3 confirm 96 | KCNK3 noninduced inactive
C[C@H](CO)N1C[C@H](C)[C@@H](CN(C)CC2CCCCC2)Oc2c(NC(=O)C3CC3)cccc2C1=O	KCNK3 inh -12 (no result: KCNK9 inh, hERG protect, KCNQ1 pot, KCNQ1 block, Kir21 inh) | KCNK3 confirm 104 | KCNK3 noninduced inactive
Oc1ccc(Br)cc1-c1nc2cnccn2c1NC1CCCC1	KCNK3 inh -8.8 | KCNK3 confirm 131 | KCNK3 noninduced inactive
CSc1ccc(CN(C)C(=O)COc2ccc(C(=O)c3ccccc3)cc2)cc1	KCNK3 inh -9.4 | KCNK3 confirm 101 | KCNK3 noninduced inactive
CS(=O)(=O)c1ccc(-c2nnc(NC(=O)c3cccc(N4C(=O)CCC4=O)c3)o2)cc1	none
CC(=O)c1c(C)nn(-c2ccccc2)c1C	none
O=C(Cn1c(=O)[nH]c2ccccc2c1=O)Nc1ccc2c(c1)OCO2	none
CCOc1cccc(OCCOc2ccccc2[N+](=O)[O-])c1	KCNK9 inh -7.2, KCNK3 inh -8.7 | KCNK3 confirm 110 | KCNK3 noninduced inactive
O=C(Cn1ccc2cc(S(=O)(=O)N3CCCC3)ccc21)NCc1ccco1	none
COc1cccc(C(C)NC(=O)Nc2cc(Cl)ccc2OC)c1 (stereo not drawn)	none
Clc1cccc2sc(N3CCCCC3)nc12	none
COc1ccc(C)cc1NC(=O)c1cc2ccccc2cc1OCC(=O)NCc1ccco1	KCNK3 inh -14 | KCNK3 confirm 109 | KCNK3 noninduced inactive
CC(CNC(=S)Nc1cc(F)cc(F)c1)CSc1ccc(Cl)cc1 (stereo not drawn)	KCNQ1 block 9, KCNK3 inh -13 | KCNK3 confirm 117 | KCNK3 noninduced 0.14
COc1ccc(CN2C(=O)[C@@H]3Cc4c([nH]c5ccccc45)C(C)(C)N3C2=O)cc1	none
Cc1cc(F)ccc1S(=O)(=O)N1CCCOC1CNC(=O)C(=O)NCc1cccnc1 (stereo not drawn)	none
CCCc1cc(=O)n2[nH]c(SCc3ccc(Cl)cc3)nc2n1	none
CCC(C(=O)O/N=C(\N)c1ccc(Cl)cc1)c1ccccc1 (stereo not drawn)	KCNK9 inh -6.6, KCNK3 inh -10 | KCNK3 confirm 108 | KCNK3 noninduced inactive
COc1ccc(OC)c(C2NC(=O)N(C)C(C)=C2C(=O)OCc2ccccc2)c1 (stereo not drawn)	KCNK3 inh -9.28 | KCNK3 confirm 140.7 | KCNK3 noninduced 0.105
CC(C)CC(C(=O)NC(C)(C)C)N(Cc1cccs1)C(=O)c1snc(C(N)=O)c1N (stereo not drawn)	none
CCOC(=O)c1c(NC(=O)C2COc3ccccc3O2)sc(C)c1C (stereo not drawn)	KCNK3 inh -8.8 | KCNK3 confirm 107 | KCNK3 noninduced 0.14
O=C(Cc1ccc(Cl)cc1)NC(=S)Nc1ccccc1N1CCOCC1	none (no result: KCNK9 inh, hERG protect, KCNQ1 pot, KCNQ1 block, Kir21 inh)
Cc1ccc(C(=O)NCc2ccccn2)cc1S(=O)(=O)N1CCCCC1	none
Cc1cc(C)c(C(=O)N2CCCC(N3CCN(c4cccc(C(F)(F)F)c4)CC3)C2)o1 (stereo not drawn)	none
O=C(COC(=O)c1cccc(OC(F)F)c1)NCC1CCCO1 (stereo not drawn)	none (no result: KCNK9 inh, hERG protect, KCNQ1 pot, KCNQ1 block, Kir21 inh)
O=C(/C=C/c1ccccc1Cl)c1cccnc1	KCNK3 inh -9.7 | KCNK3 confirm 86 | KCNK3 noninduced inactive
Cc1ccc(C(=O)OCCOc2cccc(Cl)c2)cc1S(=O)(=O)N1CCOCC1	KCNK3 inh -12 | KCNK3 confirm 94 | KCNK3 noninduced 0.15
CCCc1ccc2oc(C(=O)N(Cc3nccn3C)C(C)C)c(C)c2c1	KCNK3 inh -10.6 | KCNK3 confirm 113.0 | KCNK3 noninduced inactive
CCC(C(=O)Nc1ccccc1F)n1nc(C)c2c(C)n(-c3ccccc3)nc2c1=O (stereo not drawn)	KCNK3 inh -11.6 | KCNK3 confirm 89.0 | KCNK3 noninduced inactive
CC1=C(C(=O)Nc2cccc(C(=O)NC3CCCC(C)C3C)c2)SCCO1 (stereo not drawn)	KCNK3 inh -9.32 | KCNK3 confirm 97.0 | KCNK3 noninduced inactive
CCc1ccc(NC(=O)NC2CCCCCCC2)cc1	KCNK3 inh -9.4 | KCNK3 confirm 125 | KCNK3 noninduced 0.12
CCOC(=O)N1CCN(Cc2cc(=O)oc3ccc4ccccc4c23)CC1	none
O=C(Nc1ccccc1N1CCN(c2ccccc2)CC1)c1ccccc1	KCNK3 inh -9.5 | KCNK3 confirm 113 | KCNK3 noninduced 0.13
COc1ccc(Cn2c(=O)sc3ccccc32)cc1	none
Fc1ccccc1C1c2cccn2CCN1C(=S)Nc1ccc(Br)cc1 (stereo not drawn)	KCNQ1 block 7, KCNK3 inh -14.8 | KCNK3 confirm 131.7 | KCNK3 noninduced 0.121
Cc1sc2ncnc(N3CCC(C(=O)Nc4nc(-c5cccs5)cs4)CC3)c2c1C	KCNK3 inh -8.93 | KCNK3 confirm 94.3 | KCNK3 noninduced inactive
Cc1onc(-c2ccc3c(c2)OCO3)c1-c1ccc2[nH]ccc2c1	KCNK3 inh -9.5 | KCNK3 confirm 95 | KCNK3 noninduced inactive
CCOc1ccc(C2c3c(oc4ccccc4c3=O)C(=O)N2c2ccc(C)cn2)cc1OC (stereo not drawn)	KCNK3 inh -10.8 | KCNK3 confirm 98.7 | KCNK3 noninduced inactive
Cc1c(Cl)cccc1NC(=O)N1CCCN(c2nc(-c3ccccc3)ns2)CC1	none
Cc1cccc(NC(=S)N(Cc2ccco2)C(C)c2cccs2)c1 (stereo not drawn)	KCNK3 inh -9.71 | KCNK3 confirm 94.0 | KCNK3 noninduced inactive
Cc1c(NC(=O)c2nn(CC(C)C)c(=O)c3ccccc23)c(=O)n(-c2ccccc2)n1C	none (no result: KCNK9 inh, hERG protect, KCNQ1 pot, KCNQ1 block, Kir21 inh)
CCC(C)Oc1cccc(C(=O)Nc2ccccc2N2CCOCC2)c1 (stereo not drawn)	KCNK3 inh -9.8 | KCNK3 confirm 125 | KCNK3 noninduced 0.15
COc1ccc(OC)c(CCNC(=O)CCn2nc(C)c3c(C)n(-c4ccccc4)nc3c2=O)c1	none
CCc1ccc(OCc2ccc(C(=O)OC)o2)cc1	none
Cc1ccc(S(=O)(=O)Nc2ccccc2N=Cc2c(F)c(F)c(F)c(F)c2F)cc1	KCNK3 inh -12 (no result: KCNK9 inh, hERG protect, KCNQ1 pot, KCNQ1 block, Kir21 inh) | KCNK3 confirm 114 | KCNK3 noninduced 0.15
Cc1onc(-c2ccc(Cl)cc2Cl)c1-c1csc(N/N=C/c2ccccc2Cl)n1	none
CC(=O)N(C1=C(Cl)C(=O)c2ccccc2C1=O)C1CCCCC1	KCNK9 inh -6.9, KCNK3 inh -11.5 | KCNK3 confirm 140.3 | KCNK3 noninduced 0.087
Cc1ccc(C)c(NS(=O)(=O)c2c(C)ccc3nsnc23)c1	none

Assay outcomes from PubChem BioAssay.
